Laboratory results reported in ChEMBL document CHEMBL5058577, “EUbOPEN Chemogenomics Library 2 (Multiplex)” (2022).

Test system: HEK-293T
Assay: Multiplex assay against HEK293T
Format: toxicity, cell-based
Details: human
Method in brief: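 Hoechst33342, BioTracker Green Microtubule Cytoskeleton Dye, MitoTracker Red and Annexin V Alexa Fluor 680 were added to live cells at seeding, and imaging on a CQ1 microscope at 37°C and 5% CO2 followed compound addition. Gating by CellPathfinder machine learning separated cells into Hoechst high-intensity objects or normal cells, then normal cells into healthy, pyknosed or fragmented nuclei, then pyknosed cells into mitotic or apoptotic. Per cents of healthy-nucleus cells are reported for the tubulin, mitochondrial-mass and membrane-permeability phenotypes.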

[1] = 12 h, 1 µM, compound concentration 1 uM, replicate 1
[2] = 12 h, 1 µM, compound concentration 1 uM, replicate 2
[3] = 12 h, 10 µM, compound concentration 10 uM, replicate 1
[4] = 12 h, 10 µM, compound concentration 10 uM, replicate 2
[5] = 24 h, 1 µM, compound concentration 1 uM, replicate 1
[6] = 24 h, 1 µM, compound concentration 1 uM, replicate 2
[7] = 24 h, 10 µM, compound concentration 10 uM, replicate 1
[8] = 24 h, 10 µM, compound concentration 10 uM, replicate 2
[9] = 48 h, 1 µM, compound concentration 1 uM, replicate 1
[10] = 48 h, 1 µM, compound concentration 1 uM, replicate 2
[11] = 48 h, 10 µM, compound concentration 10 uM, replicate 1
[12] = 48 h, 10 µM, compound concentration 10 uM, replicate 2

Compound: N#Cc1c(Oc2cccc(OS(=O)(=O)CCCC(F)(F)F)c2)cccc1C(F)(F)F
- Population Apoptotic (%) [1]: 35%
- Population Fragmented Nuclei (%) [1]: 4%
- Population Healthy Nuclei (%) [1]: 86%
- Population Hoechst High Intensity Objects (%) [1]: 5%
- Population Membrane Permeable-Phenotype (%) [1]: 0%
- Population Mitochondria Different-Phenotype (%) [1]: 46%
- Population Mitotic Cells (%) [1]: 65%
- Population Normal (%) [1]: 94%
- Population Pyknosed Nuclei (%) [1]: 8%
- Population Tubulin-Different-Phenotype (%) [1]: 38%
- Total Cell Count [1]: 490
- Population Apoptotic (%) [2]: 63%
- Population Fragmented Nuclei (%) [2]: 6%
- Population Healthy Nuclei (%) [2]: 75%
- Population Hoechst High Intensity Objects (%) [2]: 11%
- Population Mitochondria Different-Phenotype (%) [2]: 60%
- Population Mitotic Cells (%) [2]: 36%
- Population Normal (%) [2]: 88%
- Population Pyknosed Nuclei (%) [2]: 17%
- Population Tubulin-Different-Phenotype (%) [2]: 28%
- Total Cell Count [2]: 349
- Population Apoptotic (%) [3]: 42%
- Population Fragmented Nuclei (%) [3]: 8%
- Population Healthy Nuclei (%) [3]: 65%
- Population Hoechst High Intensity Objects (%) [3]: 10%
- Population Membrane Permeable-Phenotype (%) [3]: 0%
- Population Mitochondria Different-Phenotype (%) [3]: 74%
- Population Mitotic Cells (%) [3]: 57%
- Population Normal (%) [3]: 89%
- Population Pyknosed Nuclei (%) [3]: 25%
- Population Tubulin-Different-Phenotype (%) [3]: 65%
- Total Cell Count [3]: 290
- Population Apoptotic (%) [4]: 44%
- Population Fragmented Nuclei (%) [4]: 6%
- Population Healthy Nuclei (%) [4]: 64%
- Population Hoechst High Intensity Objects (%) [4]: 40%
- Population Mitochondria Different-Phenotype (%) [4]: 81%
- Population Mitotic Cells (%) [4]: 55%
- Population Normal (%) [4]: 59%
- Population Pyknosed Nuclei (%) [4]: 28%
- Population Tubulin-Different-Phenotype (%) [4]: 58%
- Total Cell Count [4]: 318
- Population Apoptotic (%) [5]: 28%
- Population Fragmented Nuclei (%) [5]: 10%
- Population Healthy Nuclei (%) [5]: 77%
- Population Hoechst High Intensity Objects (%) [5]: 3%
- Population Membrane Permeable-Phenotype (%) [5]: 0%
- Population Mitochondria Different-Phenotype (%) [5]: 34%
- Population Mitotic Cells (%) [5]: 71%
- Population Normal (%) [5]: 96%
- Population Pyknosed Nuclei (%) [5]: 12%
- Population Tubulin-Different-Phenotype (%) [5]: 26%
- Total Cell Count [5]: 654
- Population Apoptotic (%) [6]: 60%
- Population Fragmented Nuclei (%) [6]: 8%
- Population Healthy Nuclei (%) [6]: 81%
- Population Hoechst High Intensity Objects (%) [6]: 9%
- Population Mitochondria Different-Phenotype (%) [6]: 48%
- Population Mitotic Cells (%) [6]: 40%
- Population Normal (%) [6]: 90%
- Population Pyknosed Nuclei (%) [6]: 9%
- Population Tubulin-Different-Phenotype (%) [6]: 20%
- Total Cell Count [6]: 412
- Population Apoptotic (%) [7]: 43%
- Population Fragmented Nuclei (%) [7]: 9%
- Population Healthy Nuclei (%) [7]: 77%
- Population Hoechst High Intensity Objects (%) [7]: 13%
- Population Membrane Permeable-Phenotype (%) [7]: 0%
- Population Mitochondria Different-Phenotype (%) [7]: 66%
- Population Mitotic Cells (%) [7]: 56%
- Population Normal (%) [7]: 86%
- Population Pyknosed Nuclei (%) [7]: 13%
- Population Tubulin-Different-Phenotype (%) [7]: 56%
- Total Cell Count [7]: 338
- Population Apoptotic (%) [8]: 45%
- Population Fragmented Nuclei (%) [8]: 10%
- Population Healthy Nuclei (%) [8]: 61%
- Population Hoechst High Intensity Objects (%) [8]: 47%
- Population Mitochondria Different-Phenotype (%) [8]: 68%
- Population Mitotic Cells (%) [8]: 54%
- Population Normal (%) [8]: 52%
- Population Pyknosed Nuclei (%) [8]: 27%
- Population Tubulin-Different-Phenotype (%) [8]: 41%
- Total Cell Count [8]: 312
- Population Apoptotic (%) [9]: 20%
- Population Fragmented Nuclei (%) [9]: 13%
- Population Healthy Nuclei (%) [9]: 81%
- Population Hoechst High Intensity Objects (%) [9]: 1%
- Population Membrane Permeable-Phenotype (%) [9]: 1%
- Population Mitochondria Different-Phenotype (%) [9]: 21%
- Population Mitotic Cells (%) [9]: 79%
- Population Normal (%) [9]: 98%
- Population Pyknosed Nuclei (%) [9]: 5%
- Population Tubulin-Different-Phenotype (%) [9]: 15%
- Total Cell Count [9]: 986
- Population Apoptotic (%) [10]: 56%
- Population Fragmented Nuclei (%) [10]: 12%
- Population Healthy Nuclei (%) [10]: 82%
- Population Hoechst High Intensity Objects (%) [10]: 5%
- Population Membrane Permeable-Phenotype (%) [10]: 0%
- Population Mitochondria Different-Phenotype (%) [10]: 23%
- Population Mitotic Cells (%) [10]: 43%
- Population Normal (%) [10]: 94%
- Population Tubulin-Different-Phenotype (%) [10]: 13%
- Total Cell Count [10]: 568
- Population Apoptotic (%) [11]: 44%
- Population Fragmented Nuclei (%) [11]: 11%
- Population Healthy Nuclei (%) [11]: 78%
- Population Hoechst High Intensity Objects (%) [11]: 5%
- Population Membrane Permeable-Phenotype (%) [11]: 0%
- Population Mitochondria Different-Phenotype (%) [11]: 44%
- Population Mitotic Cells (%) [11]: 55%
- Population Normal (%) [11]: 94%
- Population Pyknosed Nuclei (%) [11]: 10%
- Population Tubulin-Different-Phenotype (%) [11]: 29%
- Total Cell Count [11]: 464
- Population Apoptotic (%) [12]: 58%
- Population Healthy Nuclei (%) [12]: 69%
- Population Hoechst High Intensity Objects (%) [12]: 24%
- Population Mitochondria Different-Phenotype (%) [12]: 47%
- Population Mitotic Cells (%) [12]: 41%
- Population Normal (%) [12]: 75%
- Population Pyknosed Nuclei (%) [12]: 18%
- Population Tubulin-Different-Phenotype (%) [12]: 23%
- Total Cell Count [12]: 363
